Test results: the M2OR odorant receptor database
Where a chain is given by its changes, count along the chain named.

Experiments:
Settings in all cases: stereoisomer not certain
OR52I1 (Homo sapiens) = biological target: T1, OR52I1 (Homo sapiens) (UniProt Q8NGK6)
T1 sequence (whole entry): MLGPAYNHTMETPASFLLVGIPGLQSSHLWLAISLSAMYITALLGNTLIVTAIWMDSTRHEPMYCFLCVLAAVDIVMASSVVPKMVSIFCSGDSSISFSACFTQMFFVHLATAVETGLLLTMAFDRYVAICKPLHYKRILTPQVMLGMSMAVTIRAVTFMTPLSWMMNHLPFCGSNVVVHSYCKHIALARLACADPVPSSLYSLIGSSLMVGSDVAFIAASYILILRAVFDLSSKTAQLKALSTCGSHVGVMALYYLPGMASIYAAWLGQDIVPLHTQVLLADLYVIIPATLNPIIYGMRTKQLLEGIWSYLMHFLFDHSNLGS
How it was run: (§1)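 Assay methods differ from source to source, frequently being transient luciferase assays in mammalian cell lines. For each receptor–molecule pair, the label responsive (active) applies when the original authors judged the measured signal statistically different from baseline, and non-responsive (inactive) applies otherwise.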

OR52I2 (Homo sapiens) = biological target: T2, OR52I2 (Homo sapiens) (UniProt Q8NH67)
T2 sequence (whole entry): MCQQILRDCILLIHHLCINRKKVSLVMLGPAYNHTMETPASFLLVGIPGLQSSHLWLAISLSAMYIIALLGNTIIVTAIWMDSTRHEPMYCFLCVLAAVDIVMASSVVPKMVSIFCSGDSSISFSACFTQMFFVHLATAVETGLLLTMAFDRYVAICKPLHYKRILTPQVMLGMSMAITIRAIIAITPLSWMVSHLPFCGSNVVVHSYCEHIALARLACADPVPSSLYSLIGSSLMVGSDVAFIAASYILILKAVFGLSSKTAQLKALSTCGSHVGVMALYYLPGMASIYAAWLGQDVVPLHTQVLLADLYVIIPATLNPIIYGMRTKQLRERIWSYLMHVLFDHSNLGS
How it was run: as §1

OR52J3 (Homo sapiens) = OR52J3 (Homo sapiens) (UniProt Q8NH60)
OR52J3 (Homo sapiens), sequence (Q8NH60 whole entry): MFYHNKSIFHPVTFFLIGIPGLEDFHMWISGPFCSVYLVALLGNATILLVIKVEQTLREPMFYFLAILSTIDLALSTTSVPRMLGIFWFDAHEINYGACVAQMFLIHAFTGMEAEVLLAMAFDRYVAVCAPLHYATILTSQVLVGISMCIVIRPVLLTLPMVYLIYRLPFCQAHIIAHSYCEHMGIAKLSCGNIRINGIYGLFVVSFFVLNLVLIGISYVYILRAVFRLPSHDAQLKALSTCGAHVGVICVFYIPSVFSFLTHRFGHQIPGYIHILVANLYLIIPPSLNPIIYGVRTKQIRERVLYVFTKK
How it was run: as §1

OR52K1 (Homo sapiens) = biological target: T3, OR52K1 (Homo sapiens) (UniProt Q8NGK4)
T3 sequence (whole entry): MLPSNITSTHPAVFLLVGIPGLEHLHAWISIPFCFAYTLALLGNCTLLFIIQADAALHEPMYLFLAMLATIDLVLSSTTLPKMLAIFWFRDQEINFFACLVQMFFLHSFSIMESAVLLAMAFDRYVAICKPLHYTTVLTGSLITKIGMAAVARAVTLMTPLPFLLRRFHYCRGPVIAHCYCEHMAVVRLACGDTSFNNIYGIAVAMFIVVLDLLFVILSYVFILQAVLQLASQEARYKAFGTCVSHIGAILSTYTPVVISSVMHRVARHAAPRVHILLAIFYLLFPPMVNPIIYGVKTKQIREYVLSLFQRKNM
How it was run: as §1

OR52K2 (Homo sapiens) = biological target: T4, OR52K2 (Homo sapiens) (UniProt Q8NGK3)
T4 sequence (whole entry): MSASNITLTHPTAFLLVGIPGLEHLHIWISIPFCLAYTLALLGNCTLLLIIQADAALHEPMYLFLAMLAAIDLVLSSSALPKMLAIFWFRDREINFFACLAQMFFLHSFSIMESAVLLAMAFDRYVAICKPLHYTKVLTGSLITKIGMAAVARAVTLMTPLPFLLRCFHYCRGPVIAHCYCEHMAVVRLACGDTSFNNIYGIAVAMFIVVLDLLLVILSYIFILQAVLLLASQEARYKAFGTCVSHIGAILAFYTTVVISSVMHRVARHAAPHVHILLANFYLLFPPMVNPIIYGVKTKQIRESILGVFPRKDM
How it was run: as §1

OR52L1 (Homo sapiens) [1] = biological target: T5, OR52L1 (Homo sapiens) (UniProt Q8NGH7)
T5 sequence (whole entry): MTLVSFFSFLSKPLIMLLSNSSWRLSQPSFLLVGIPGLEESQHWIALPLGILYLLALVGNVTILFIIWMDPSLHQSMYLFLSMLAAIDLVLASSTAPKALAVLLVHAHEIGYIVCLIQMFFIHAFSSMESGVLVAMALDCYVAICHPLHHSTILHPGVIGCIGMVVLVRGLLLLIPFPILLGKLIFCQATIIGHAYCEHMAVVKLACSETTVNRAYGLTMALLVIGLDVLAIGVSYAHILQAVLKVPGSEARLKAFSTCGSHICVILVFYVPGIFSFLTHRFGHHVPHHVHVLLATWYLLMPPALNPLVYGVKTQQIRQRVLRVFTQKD
How it was run: as §1

OR52M1 (Homo sapiens) = biological target: T6, OR52M1 (Homo sapiens) (UniProt Q8NGK5)
T6 sequence (whole entry): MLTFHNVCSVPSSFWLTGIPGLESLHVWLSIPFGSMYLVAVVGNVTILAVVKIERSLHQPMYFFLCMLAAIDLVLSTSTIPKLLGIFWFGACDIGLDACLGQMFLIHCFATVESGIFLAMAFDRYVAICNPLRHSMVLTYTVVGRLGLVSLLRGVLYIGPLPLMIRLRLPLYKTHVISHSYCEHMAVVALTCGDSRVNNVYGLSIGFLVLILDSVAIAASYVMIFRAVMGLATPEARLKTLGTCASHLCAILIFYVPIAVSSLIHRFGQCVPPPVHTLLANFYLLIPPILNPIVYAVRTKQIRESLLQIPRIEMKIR
How it was run: as §1

OR52N1 (Homo sapiens) = biological target: T7, OR52N1 (Homo sapiens) (UniProt Q8NH53)
T7 sequence (whole entry): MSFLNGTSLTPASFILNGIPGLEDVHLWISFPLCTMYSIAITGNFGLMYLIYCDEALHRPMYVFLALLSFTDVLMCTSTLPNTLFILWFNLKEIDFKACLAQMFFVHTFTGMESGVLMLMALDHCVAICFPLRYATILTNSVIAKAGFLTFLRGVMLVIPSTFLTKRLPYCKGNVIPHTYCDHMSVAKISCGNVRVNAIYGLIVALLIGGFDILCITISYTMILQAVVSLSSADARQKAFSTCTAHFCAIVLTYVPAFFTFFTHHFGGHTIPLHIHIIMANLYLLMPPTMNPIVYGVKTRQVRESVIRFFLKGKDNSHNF
How it was run: as §1

OR52N2 (Homo sapiens) = biological target: T8, OR52N2 (Homo sapiens) (UniProt Q8NGI0)
T8 sequence (whole entry): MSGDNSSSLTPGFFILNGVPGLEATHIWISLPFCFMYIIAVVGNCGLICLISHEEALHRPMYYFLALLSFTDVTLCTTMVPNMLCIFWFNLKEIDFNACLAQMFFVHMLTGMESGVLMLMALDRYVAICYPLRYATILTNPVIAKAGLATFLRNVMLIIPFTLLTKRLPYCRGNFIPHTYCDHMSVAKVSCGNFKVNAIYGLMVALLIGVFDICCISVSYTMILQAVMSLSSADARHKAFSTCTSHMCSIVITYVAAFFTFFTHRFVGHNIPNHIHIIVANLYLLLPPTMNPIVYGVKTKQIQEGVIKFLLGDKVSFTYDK
How it was run: as §1

OR52N4 (Homo sapiens) = biological target: T9, OR52N4 (Homo sapiens) (UniProt Q8NGI2)
T9 sequence (whole entry): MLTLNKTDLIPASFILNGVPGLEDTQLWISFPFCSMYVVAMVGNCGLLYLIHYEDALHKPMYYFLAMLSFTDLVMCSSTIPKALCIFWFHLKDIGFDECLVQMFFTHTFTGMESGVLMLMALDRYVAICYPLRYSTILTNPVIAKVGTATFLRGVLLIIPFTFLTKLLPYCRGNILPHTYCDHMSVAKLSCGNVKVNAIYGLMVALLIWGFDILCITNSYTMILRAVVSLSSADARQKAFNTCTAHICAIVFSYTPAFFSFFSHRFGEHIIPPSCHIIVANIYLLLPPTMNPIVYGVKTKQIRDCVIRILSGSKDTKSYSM
How it was run: as §1

OR52N5 (Homo sapiens) = biological target: T10, OR52N5 (Homo sapiens) (UniProt Q8NH56)
T10 sequence (whole entry): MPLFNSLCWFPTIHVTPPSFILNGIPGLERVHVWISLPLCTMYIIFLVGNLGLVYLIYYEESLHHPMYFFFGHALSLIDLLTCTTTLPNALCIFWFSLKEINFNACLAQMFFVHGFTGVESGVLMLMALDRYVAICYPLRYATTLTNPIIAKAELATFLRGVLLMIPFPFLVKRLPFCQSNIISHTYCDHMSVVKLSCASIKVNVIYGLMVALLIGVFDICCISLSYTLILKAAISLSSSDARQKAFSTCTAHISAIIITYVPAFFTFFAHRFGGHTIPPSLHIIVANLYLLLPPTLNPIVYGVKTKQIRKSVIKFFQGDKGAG
How it was run: as §1

OR52R1 (Homo sapiens) = biological target: T11, OR52R1 (Homo sapiens) (UniProt Q8NGF1)
T11 sequence (whole entry): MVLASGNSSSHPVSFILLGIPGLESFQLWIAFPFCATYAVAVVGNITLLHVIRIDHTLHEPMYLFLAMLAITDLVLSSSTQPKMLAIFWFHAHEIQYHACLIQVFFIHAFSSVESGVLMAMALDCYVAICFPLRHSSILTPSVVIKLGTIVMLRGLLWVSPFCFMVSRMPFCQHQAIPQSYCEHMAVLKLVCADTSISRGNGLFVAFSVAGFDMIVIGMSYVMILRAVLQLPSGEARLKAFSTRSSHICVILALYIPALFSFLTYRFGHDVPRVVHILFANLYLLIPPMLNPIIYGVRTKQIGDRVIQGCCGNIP
How it was run: as §1

OR52W1 (Homo sapiens) = biological target: T12, OR52W1 (Homo sapiens) (UniProt Q6IF63)
T12 sequence (whole entry): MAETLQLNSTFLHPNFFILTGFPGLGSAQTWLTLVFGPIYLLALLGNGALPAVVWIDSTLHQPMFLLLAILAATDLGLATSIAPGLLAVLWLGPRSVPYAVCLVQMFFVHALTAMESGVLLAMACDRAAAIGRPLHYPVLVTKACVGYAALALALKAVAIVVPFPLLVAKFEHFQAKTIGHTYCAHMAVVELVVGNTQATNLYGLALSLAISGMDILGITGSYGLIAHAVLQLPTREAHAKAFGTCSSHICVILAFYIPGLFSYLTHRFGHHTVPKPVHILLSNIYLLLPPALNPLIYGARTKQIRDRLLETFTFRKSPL
How it was run: as §1

OR52Z1P (Homo sapiens) = OR52Z1P (Homo sapiens) (UniProt P0C646)
OR52Z1P (Homo sapiens), sequence (P0C646 whole entry): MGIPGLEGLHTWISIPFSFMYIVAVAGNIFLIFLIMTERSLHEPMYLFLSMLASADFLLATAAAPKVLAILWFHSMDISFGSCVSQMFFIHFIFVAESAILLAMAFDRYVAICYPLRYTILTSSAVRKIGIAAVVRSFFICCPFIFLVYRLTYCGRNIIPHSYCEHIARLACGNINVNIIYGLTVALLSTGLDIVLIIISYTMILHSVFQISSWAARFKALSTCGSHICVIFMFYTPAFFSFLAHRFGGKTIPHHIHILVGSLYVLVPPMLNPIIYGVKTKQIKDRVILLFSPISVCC
How it was run: as §1

OR56A1 (Homo sapiens) = biological target: T13, OR56A1 (Homo sapiens) (UniProt Q8NGH5)
T13 sequence (whole entry): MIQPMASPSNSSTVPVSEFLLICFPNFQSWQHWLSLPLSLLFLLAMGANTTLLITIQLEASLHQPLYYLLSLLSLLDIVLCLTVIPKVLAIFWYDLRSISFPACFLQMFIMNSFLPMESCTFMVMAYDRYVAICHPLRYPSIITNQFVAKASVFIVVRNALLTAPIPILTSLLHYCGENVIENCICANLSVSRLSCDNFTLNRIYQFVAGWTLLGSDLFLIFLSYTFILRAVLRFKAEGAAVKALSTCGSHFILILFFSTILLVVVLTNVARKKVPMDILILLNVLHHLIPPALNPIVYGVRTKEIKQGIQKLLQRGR
How it was run: as §1

OR56A3 (Homo sapiens) = biological target: T14, OR56A3 (Homo sapiens) (UniProt Q8NH54)
T14 sequence (whole entry): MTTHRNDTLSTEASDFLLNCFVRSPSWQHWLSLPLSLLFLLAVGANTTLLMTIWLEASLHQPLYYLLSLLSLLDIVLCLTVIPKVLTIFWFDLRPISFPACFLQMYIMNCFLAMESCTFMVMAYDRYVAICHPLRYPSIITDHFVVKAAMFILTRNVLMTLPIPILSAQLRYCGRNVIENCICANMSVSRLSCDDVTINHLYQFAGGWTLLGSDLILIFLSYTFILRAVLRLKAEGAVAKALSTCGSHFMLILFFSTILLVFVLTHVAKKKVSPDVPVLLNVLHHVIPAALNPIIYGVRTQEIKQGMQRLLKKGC
How it was run: as §1

OR56A4 (Homo sapiens) = biological target: T15, OR56A4 (Homo sapiens) (UniProt Q8NGH8)
T15 sequence (whole entry): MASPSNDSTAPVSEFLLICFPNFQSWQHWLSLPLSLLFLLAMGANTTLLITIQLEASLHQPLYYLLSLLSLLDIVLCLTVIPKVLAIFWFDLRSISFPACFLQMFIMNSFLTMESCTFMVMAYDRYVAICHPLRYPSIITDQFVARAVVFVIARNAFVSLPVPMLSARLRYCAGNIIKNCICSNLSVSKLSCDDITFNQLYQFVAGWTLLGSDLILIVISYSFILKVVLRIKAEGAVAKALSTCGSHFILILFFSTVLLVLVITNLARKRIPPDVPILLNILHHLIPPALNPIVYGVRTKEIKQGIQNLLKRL
How it was run: as §1

OR56A5 (Homo sapiens) = biological target: T16, OR56A5 (Homo sapiens) (UniProt P0C7T3)
T16 sequence (whole entry): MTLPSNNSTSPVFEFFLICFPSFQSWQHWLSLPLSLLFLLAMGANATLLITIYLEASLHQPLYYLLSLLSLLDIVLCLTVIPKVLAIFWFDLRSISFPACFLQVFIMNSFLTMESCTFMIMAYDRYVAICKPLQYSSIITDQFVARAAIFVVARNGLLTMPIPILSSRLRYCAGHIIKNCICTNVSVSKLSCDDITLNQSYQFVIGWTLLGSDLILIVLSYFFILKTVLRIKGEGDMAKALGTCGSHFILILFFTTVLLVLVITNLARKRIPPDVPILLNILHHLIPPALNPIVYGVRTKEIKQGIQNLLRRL
How it was run: as §1

OR56B1 (Homo sapiens) = biological target: T17, OR56B1 (Homo sapiens) (UniProt Q8NGI3)
T17 sequence (whole entry): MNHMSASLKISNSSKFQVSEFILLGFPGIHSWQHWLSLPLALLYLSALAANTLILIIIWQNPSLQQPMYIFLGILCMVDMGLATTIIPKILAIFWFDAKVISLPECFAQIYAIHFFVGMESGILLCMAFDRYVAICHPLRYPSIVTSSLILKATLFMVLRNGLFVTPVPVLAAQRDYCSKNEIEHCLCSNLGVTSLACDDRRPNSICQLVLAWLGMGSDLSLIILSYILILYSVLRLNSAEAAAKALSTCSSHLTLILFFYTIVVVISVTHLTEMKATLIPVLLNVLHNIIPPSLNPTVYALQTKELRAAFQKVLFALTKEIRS
How it was run: as §1

OR52L1 (Homo sapiens) [2] = biological target: T18, OR52L1 (Homo sapiens) (UniProt Q8NGH7); remark: listed apart in the source
T18 sequence (whole entry): T5 sequence (whole entry) with C140R, C161R, K183T, W297R
How it was run: as §1

Measured: odorant receptor agonist call

CC1CCCCCCCCCCCCC(=O)C1 (stereo unspecified)
not listed: OR52L1 (Homo sapiens) [2]
inactive: all other assays above

CC1=C(O)C(=O)C(C)O1 (stereo unspecified)
not listed: OR52L1 (Homo sapiens) [1] | OR52Z1P (Homo sapiens) | OR56A4 (Homo sapiens)
inactive: all other assays above
